MIC data for five compounds are collected here from ChEMBL document CHEMBL1212777, “Novel VIM metallo-beta-lactamase variant from clinical isolates of Enterobacteriaceae from Algeria” (2010).

Assay type in all cases: functional
In test [1] the test system is Escherichia coli. In words: Antimicrobial activity against Escherichia coli C600 2878 transconjugate expressing beta-lactamase VIM-19 by microdilution method. The method, boiled down:
(§1)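 MIC by dilution on Mueller-Hinton agar, inoculum 10^4 CFU per spot, interpreted by CA-SFM guidelines. Inhibitor combinations where tested: clavulanic acid 2 μg/ml, tazobactam 4 μg/ml, EDTA 0.4 mM. Transconjugants came from rifampin-resistant E. coli C600 selected on rifampin 300 μg/ml plus cefotaxime 0.5 μg/ml. Transformants came from electroporation into E. coli DH5α selected on cefotaxime 0.5 μg/ml.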
Background: Dilution methods test growth across graded concentrations, often in twofold steps.

In test [2] the test system is Klebsiella pneumoniae. As to the kind of experiment: Antimicrobial activity against Klebsiella pneumoniae 6828 strain expressing beta-lactamase VIM-19 by microdilution method. The method, boiled down: (§2)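 Clinical isolates from intensive care patients. MICs by dilution on Mueller-Hinton agar, inoculum 10^4 CFU per spot, read after growth and interpreted by CA-SFM guidelines. Where the line names an inhibitor, it was held at a fixed level: clavulanic acid 2 μg/ml, tazobactam 4 μg/ml, or EDTA 0.4 mM.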

Test [3] concerns Escherichia coli. As to the kind of experiment: Antimicrobial activity against Escherichia coli C600 2878 transconjugate expressing beta-lactamase VIM-19 by microdilution method in presence of 0.4 mM EDTA. The method, boiled down:
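Rifampin-resistant E. coli C600 recipient mated with the clinical strain. Transconjugants were selected on agar with rifampin 300 μg/ml plus cefotaxime 0.5 μg/ml. MICs by dilution on Mueller-Hinton agar, inoculum 10^4 CFU per spot, CA-SFM interpretation. Inhibitor at a fixed level: clavulanic acid 2 μg/ml or EDTA 0.4 mM.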

Test [4] has as its system Providencia stuartii. As to the kind of experiment: Antimicrobial activity against Providencia stuartii 6858 strain expressing beta-lactamase VIM-19 by microdilution method in presence of 0.4 mM EDTA. The method, boiled down:
as §2

The test system of test [5] is Klebsiella pneumoniae. As to the kind of experiment: Antimicrobial activity against Klebsiella pneumoniae 6828 strain expressing beta-lactamase VIM-19 by microdilution method in presence of 0.4 mM EDTA. The method, boiled down: as §2
In test [6] the test system is Escherichia coli. As to the kind of experiment: Antimicrobial activity against Escherichia coli DH5alpha 2878 transformant expressing beta-lactamase VIM-19 by microdilution method in presence of 0.4 mM EDTA. In short, it runs like this: as §1
Test [7] has as its system Escherichia coli. As to the kind of experiment: Antimicrobial activity against Escherichia coli harbouring plasmid BK-CMV expressing beta-lactamase VIM-19 by microdilution method. The method, boiled down: as §1
For test [8], the system named is Escherichia coli. As to the kind of experiment: Antimicrobial activity against Escherichia coli DH5alpha harbouring plasmid BK-VIM-19 expressing beta-lactamase VIM-19 by microdilution method in presence of 0.4 mM EDTA. In short, it runs like this: as §1
Test [9] has as its system Escherichia coli. As to the kind of experiment: Antimicrobial activity against Escherichia coli harbouring plasmidBK-CMV expressing beta-lactamase VIM-19 […] in presence of 0.4 mM EDTA.
Test [10] deals with Klebsiella pneumoniae. In words: Antimicrobial activity against Klebsiella pneumoniae 2878 strain expressing beta-lactamase VIM-19 […] in presence of 0.4 mM EDTA.
The subject of test [11] is Escherichia coli. As to the kind of experiment: Antimicrobial activity against Escherichia coli 2603 strain expressing beta-lactamase VIM-19 by microdilution method. The method, boiled down: as §2
Test [12] relates to Escherichia coli. As to the kind of experiment: Antimicrobial activity against Escherichia coli 138 expressing beta-lactamase VIM-19 by microdilution method in presence of 0.4 mM EDTA. The method, boiled down:
as §1

Test [13] deals with Escherichia coli. As to the kind of experiment: Antimicrobial activity against Escherichia coli DH5alpha 2878 transformant expressing beta-lactamase VIM-19 by microdilution method. The method, boiled down: as §1
In test [14] the test system is Escherichia coli. As to the kind of experiment: Antimicrobial activity against Escherichia coli DH5alpha harbouring plasmid BK-VIM-19 expressing beta-lactamase VIM-19 by microdilution method. The method, boiled down: as §1
The test system of test [15] is Escherichia coli. In words: Antimicrobial activity against Escherichia coli 138 expressing beta-lactamase VIM-19 by microdilution method. In short, it runs like this: as §2
Test [16] relates to Klebsiella pneumoniae. In words: Antimicrobial activity against Klebsiella pneumoniae 2878 strain expressing beta-lactamase VIM-19 by microdilution method. The method, boiled down:
as §2

For test [17], the system named is Providencia stuartii. In words: Antimicrobial activity against Providencia stuartii 6858 strain expressing beta-lactamase VIM-19 by microdilution method. The method, boiled down: as §2
For test [18], the system named is Escherichia coli. As to the kind of experiment: Antimicrobial activity against Escherichia coli 2603 strain expressing beta-lactamase VIM-19 by microdilution method in presence of 0.4 mM EDTA. In short, it runs like this:
as §2

In brackets after ≈: the same amount, converted by molar mass. Where only a bound is given, the exact number is not on record here.

Consider `C[C@@H](O)[C@H]1C(=O)N2C(C(=O)O)=C(S[C@@H]3CN[C@H](C(=O)Nc4cccc(C(=O)O)c4)C3)[C@H](C)[C@H]12`, for which the MIC against Escherichia coli [1] was 1 µg/mL (≈ 2.1 µM); in the test with Klebsiella pneumoniae [2], 16 µg/mL (≈ 33.6 µM); in the test with Escherichia coli [3], less than 0.12 µg/mL; in the test with Providencia stuartii [4] it was less than 0.12 µg/mL; in the test on Klebsiella pneumoniae [5], less than 0.12 µg/mL; with Escherichia coli [6], less than 0.12 µg/mL. In addition, the MIC against Escherichia coli [7] is less than 0.12 µg/mL; with Escherichia coli [8], less than 0.12 µg/mL; in the test on Escherichia coli [9] it was less than 0.12 µg/mL; in the test with Klebsiella pneumoniae [10], 0.25 µg/mL; in the test on Escherichia coli [11] it was 16 µg/mL (≈ 33.6 µM); in the test on Escherichia coli [12], 0.25 µg/mL. Besides, the MIC against Escherichia coli [13] is 8 µg/mL (≈ 16.8 µM); against Escherichia coli [14] it was 4 µg/mL (≈ 8.41 µM); in the test on Escherichia coli [15], 32 µg/mL (≈ 67.3 µM); against Klebsiella pneumoniae [16], 64 µg/mL (≈ 135 µM); in the test with Providencia stuartii [17], 32 µg/mL (≈ 67.3 µM); in the test with Escherichia coli [18], less than 0.12 µg/mL.
`CO/N=C(\C(=O)N[C@@H]1C(=O)N2C(C(=O)[O-])=C(C[N+]3(C)CCCC3)CS[C@H]12)c1csc(N)n1`: the MIC in the test with Klebsiella pneumoniae [2] is 4 µg/mL (≈ 8.32 µM); in the test with Escherichia coli [7], less than 0.12 µg/mL; with Escherichia coli [11] it was 4 µg/mL (≈ 8.32 µM); in the test with Escherichia coli [13] it was 4 µg/mL (≈ 8.32 µM); against Escherichia coli [15] it was 64 µg/mL (≈ 133 µM); with Klebsiella pneumoniae [16], 64 µg/mL (≈ 133 µM). The same compound displayed an MIC in the test with Providencia stuartii [17] of 2 µg/mL (≈ 4.16 µM).
Turning to `C[C@H]1[C@H](NC(=O)/C(=N\OC(C)(C)C(=O)O)c2csc(N)n2)C(=O)N1S(=O)(=O)O` [AZTREONAM], the MIC amounted to 8 µg/mL (≈ 18.4 µM) against Klebsiella pneumoniae [2]; 4 µg/mL in the test on Escherichia coli [3]; 8 µg/mL with Klebsiella pneumoniae [5]; 16 µg/mL in the test on Escherichia coli [6]; 16 µg/mL with Klebsiella pneumoniae [10]; 64 µg/mL (≈ 147 µM) against Escherichia coli [11]. For the same compound, the MIC in the test with Escherichia coli [12] worked out at 128 µg/mL; with Escherichia coli [13], 16 µg/mL (≈ 36.7 µM); in the test with Escherichia coli [15], 128 µg/mL (≈ 294 µM); with Klebsiella pneumoniae [16], 16 µg/mL (≈ 36.7 µM); against Providencia stuartii [17], 2 µg/mL (≈ 4.59 µM); in the test with Escherichia coli [18], 64 µg/mL.
`CO/N=C(\C(=O)N[C@@H]1C(=O)N2C(C(=O)O)=C(COC(C)=O)CS[C@H]12)c1csc(N)n1` [CEFOTAXIME]: the MIC is 64 µg/mL (≈ 141 µM) against Escherichia coli [1]; 128 µg/mL (≈ 281 µM) with Klebsiella pneumoniae [2]; 1 µg/mL in the test with Escherichia coli [3]; 2 µg/mL with Providencia stuartii [4]; 4 µg/mL in the test with Klebsiella pneumoniae [5]; 1 µg/mL in the test with Escherichia coli [6]. Besides, the MIC is 0.06 µg/mL (≈ 0.132 µM) against Escherichia coli [7]; 0.06 µg/mL in the test on Escherichia coli [8]; 0.06 µg/mL in the test with Escherichia coli [9]; 4 µg/mL with Klebsiella pneumoniae [10]; 256 µg/mL (≈ 562 µM) against Escherichia coli [11]; 32 µg/mL in the test on Escherichia coli [12]. In addition, the MIC in the test on Escherichia coli [13] amounted to 256 µg/mL (≈ 562 µM); against Escherichia coli [14] it was 128 µg/mL (≈ 281 µM); against Escherichia coli [15] it was 512 µg/mL (≈ 1120 µM); with Klebsiella pneumoniae [16] it was 256 µg/mL (≈ 562 µM); in the test with Providencia stuartii [17], 128 µg/mL (≈ 281 µM); in the test on Escherichia coli [18] it was 4 µg/mL.
Consider `CO[C@@]1(NC(=O)Cc2cccs2)C(=O)N2C(C(=O)O)=C(COC(N)=O)CS[C@@H]21` [CEFOXITIN], for which the MIC came to 128 µg/mL (≈ 299 µM) against Escherichia coli [1]; 128 µg/mL (≈ 299 µM) against Klebsiella pneumoniae [2]; 4 µg/mL (≈ 9.36 µM) against Escherichia coli [7]; 512 µg/mL (≈ 1200 µM) against Escherichia coli [11]; 256 µg/mL (≈ 599 µM) with Escherichia coli [13]; 128 µg/mL (≈ 299 µM) in the test on Escherichia coli [14]. Moreover, the results for the MIC in the test with Escherichia coli [15], in the test on Klebsiella pneumoniae [16] and against Providencia stuartii [17] were 512 µg/mL (≈ 1200 µM), 512 µg/mL (≈ 1200 µM) and 128 µg/mL (≈ 299 µM), respectively.
